Reference: ChEMBL document CHEMBL1142565, “Prenylbicyclogermacrane diterpenoids from the formosan soft coral Nephthea pacifica” (2005)
≈ marks a conversion by molar mass, not a printed value.

What was measured:
[1] = test system: P388; assay: Cytotoxicity against mouse P388 cells at 0.5 to 50 ug/ml; assay type: functional, cell-based
Procedure, shortened: (§1)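 Cells tested at three concentrations (50, 5 and 0.5 μg/mL). HT-29 (human colon adenocarcinoma) obtained from ATCC. P-388 (mouse lymphocytic leukemia) line supplied by an outside laboratory. Assay otherwise run per a previously described procedure.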

[2] = test system: HT-29; assay: Cytotoxicity against human HT-29 cells 0.5 to 50 ug/ml; assay type: functional, cell-based; procedure, shortened: as §1
[3] = test system: P388; assay: Cytotoxicity against mouse P388 cells; assay type: functional; details: read-out: ED50 (the source's name)
Procedure, shortened: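 P-388 mouse lymphocytic leukemia cells, supplied by an academic laboratory. Test compounds were run at three concentrations (50, 5 and 0.5 μg/mL), following a previously described cytotoxicity procedure.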

SMILES	Activity [1]	Activity [2]	EC50 [3]
C=C1CC/C=C(\C)CC[C@](C)(CCC=C(C)C)[C@H]2C[C@H]12	Not toxic	Not toxic	–
CC(C)=CCC[C@@]1(C)CC[C@]2(C)O[C@H]2CC[C@](C)(O)[C@H]2C[C@@H]21	Not toxic	Not toxic	–
C=C(C)C(O)CC[C@@]1(C)CC[C@]2(C)O[C@H]2CC[C@](C)(O)[C@H]2C[C@@H]21 (stereo not given in full)	Not toxic	Not toxic	–
CC(C)(/C=C/C[C@@]1(C)CC[C@]2(C)O[C@H]2CC[C@](C)(O)[C@H]2C[C@@H]21)OO [PACIFICIN C]	–	Not toxic	1.44 µg/mL (≈ 4.25 µM)
C=C(C)C(CC[C@@]1(C)CC/C(C)=C/[C@H](OC(C)=O)C[C@](C)(O)[C@H]2C[C@@H]21)OO (stereo not given in full) [PACIFICIN H]	–	Not toxic	2.01 µg/mL (≈ 5.28 µM)
C=C1CC/C=C(\C)CC[C@](C)(C/C=C/C(C)(C)O)[C@H]2C[C@H]12	Not toxic	Not toxic	–
CC(C)(O)/C=C/C[C@@]1(C)CC[C@]2(C)O[C@H]2CC[C@](C)(O)[C@H]2C[C@@H]21	Not toxic	Not toxic	–
CC(=O)O[C@H]1/C=C(\C)CC[C@](C)(C/C=C/C(C)(C)OO)[C@H]2C[C@@H]2[C@@](C)(O)C1	Not toxic	Not toxic	–
C=C(C)C(CC[C@@]1(C)CC[C@]2(C)O[C@H]2CC[C@](C)(O)[C@H]2C[C@@H]21)OO (stereo not given in full)	Not toxic	Not toxic	–
C/C1=C\CC[C@](C)(O)[C@H]2C[C@@H]2[C@@](C)(C/C=C/C(C)(C)O)CC1	Not toxic	Not toxic	–
